Experimental data as given in ChEMBL document CHEMBL4689842, “EUbOPEN Chemogenomics Library wave 1” (2021).
Values joined by “and” are separate entries in the source; they are usually repeats but may differ in a detail not shown here. Equal entries are not always repeated.

Test system: Fibroblast
Experiment: Multiplex assay against human fibroblast
Assay type: toxicity, cell-based
Method in brief: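 Four dyes were applied at seeding to live cells: Hoechst33342, BioTracker Green Microtubule Cytoskeleton Dye, MitoTracker Red and Annexin V Alexa Fluor 680. Imaging after compound addition used a CQ1 microscope at 37°C and 5% CO2. CellPathfinder machine-learning gating then sorted cells into Hoechst high-intensity objects or normal cells, normal cells into healthy, pyknosed or fragmented nuclei, and pyknosed cells into mitotic or apoptotic, with tubulin, mitochondrial-mass and membrane-permeability phenotypes given as per cents of healthy-nucleus cells.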

[1] = 12 h, 1 µM, compound concentration 1 uM, replicate 1
[2] = 12 h, 1 µM, compound concentration 1 uM, replicate 2
[3] = 12 h, 10 µM, compound concentration 10 uM, replicate 1
[4] = 12 h, 10 µM, compound concentration 10 uM, replicate 2
[5] = 24 h, 1 µM, compound concentration 1 uM, replicate 1
[6] = 24 h, 1 µM, compound concentration 1 uM, replicate 2
[7] = 24 h, 10 µM, compound concentration 10 uM, replicate 1
[8] = 24 h, 10 µM, compound concentration 10 uM, replicate 2
[9] = 48 h, 1 µM, compound concentration 1 uM, replicate 1
[10] = 48 h, 1 µM, compound concentration 1 uM, replicate 2
[11] = 48 h, 10 µM, compound concentration 10 uM, replicate 1
[12] = 48 h, 10 µM, compound concentration 10 uM, replicate 2

## O=C(NCCCC1CCCCC1)c1ccc(CNC(=O)c2cnn(-c3ccccc3)c2C(F)(F)F)cc1 [SR-321]
[1]
  Population Apoptotic (%): 68% [middle of 4 runs]
  Population Fragmented Nuclei (%): 20% and 21% and 28%
  Population Healthy Nuclei (%): 35% and 39% and 42%
  Population Hoechst High Intensity Objects (%): 12% and 11% and 10%
  Population Mitochondria Different-Phenotype (%): 13% [middle of 4 runs]
  Population Mitotic Cells (%): 36% [middle of 4 runs]
  Population Normal (%): 87% and 88% and 89%
  Population Pyknosed Nuclei (%): 39% [middle of 4 runs]
  Total Cell Count: 176 [middle of 4 runs]
[2]
  Population Membrane Permeable-Phenotype (%): 14% and 0% and 22%
  Population Normal (%): 91% and 78% and 92% and 56%
  Population Pyknosed Nuclei (%): 5% and 6% and 4%
  Total Cell Count: 72 [middle of 4 runs]
[3]
  Population Apoptotic (%): 50% and 60% and 77%
  Population Fragmented Nuclei (%): 23% [middle of 4 runs]
  Population Healthy Nuclei (%): 36% and 34% and 55%
  Population Hoechst High Intensity Objects (%): 10% and 9% and 6%
  Population Mitotic Cells (%): 49% [middle of 4 runs]
  Population Normal (%): 89% and 90% and 93%
  Population Pyknosed Nuclei (%): 46% and 38% and 43%
  Total Cell Count: 161 [middle of 4 runs]
[4]
  Population Healthy Nuclei (%): 71% and 66% and 69%
  Population Membrane Permeable-Phenotype (%): 5% and 2% and 0%
  Population Mitotic Cells (%): 80% and 81% and 44%
  Population Normal (%): 73% and 94% and 91% and 70%
  Total Cell Count: 103 [middle of 4 runs]
[5]
  Population Apoptotic (%): 31% and 58% and 66%
  Population Fragmented Nuclei (%): 20% [middle of 4 runs]
  Population Healthy Nuclei (%): 48% [middle of 4 runs]
  Population Hoechst High Intensity Objects (%): 13% [middle of 4 runs]
  Population Mitochondria Different-Phenotype (%): 6% [middle of 4 runs]
  Population Mitotic Cells (%): 68% and 41% and 33%
  Population Normal (%): 86% and 90% and 82% and 87%
  Population Pyknosed Nuclei (%): 33% [middle of 4 runs]
  Total Cell Count: 174 [middle of 4 runs]
[6]
  Population Membrane Permeable-Phenotype (%): 4% [middle of 4 runs]
  Population Mitochondria Different-Phenotype (%): 19% and 12% and 7%
  Population Mitotic Cells (%): 100% and 40% and 60%
  Population Normal (%): 85% and 95% and 89% and 56%
  Total Cell Count: 79 [middle of 4 runs]
[7]
  Population Apoptotic (%): 50% and 57% and 51% and 64%
  Population Fragmented Nuclei (%): 16% and 31% and 23%
  Population Healthy Nuclei (%): 42% [middle of 4 runs]
  Population Hoechst High Intensity Objects (%): 12% [middle of 4 runs]
  Population Mitotic Cells (%): 49% and 42% and 48% and 35%
  Population Normal (%): 85% and 90% and 89% and 87%
  Population Pyknosed Nuclei (%): 46% and 36% and 34%
  Total Cell Count: 148 [middle of 4 runs]
[8]
  Population Apoptotic (%): 33% and 44%
  Population Fragmented Nuclei (%): 20% and 42%
  Population Healthy Nuclei (%): 67% and 65% and 40%
  Population Membrane Permeable-Phenotype (%): 4% [middle of 4 runs]
  Population Mitotic Cells (%): 50% and 66% and 55%
  Population Normal (%): 93% and 81% and 92% and 63%
  Population Pyknosed Nuclei (%): 15% [middle of 4 runs]
  Total Cell Count: 103 [middle of 4 runs]
[9]
  Population Apoptotic (%): 75% and 54% and 59%
  Population Fragmented Nuclei (%): 29% and 25% and 21%
  Population Healthy Nuclei (%): 44% and 51% and 53%
  Population Hoechst High Intensity Objects (%): 16% and 14% and 15%
  Population Membrane Permeable-Phenotype (%): 36% and 26% and 20%
  Population Mitochondria Different-Phenotype (%): 2% and 6%
  Population Mitotic Cells (%): 24% and 45% and 40%
  Population Normal (%): 83% and 85% and 84%
  Population Pyknosed Nuclei (%): 26% and 22% and 24%
  Population Tubulin-Different-Phenotype (%): 38% and 34% and 20%
  Total Cell Count: 132 and 170 and 130
[10]
  Population Fragmented Nuclei (%): 14% and 19% and 13%
  Population Healthy Nuclei (%): 85% and 80%
  Population Hoechst High Intensity Objects (%): 13% and 9%
  Population Membrane Permeable-Phenotype (%): 16% and 10%
  Population Mitochondria Different-Phenotype (%): 1% and 0%
  Population Mitotic Cells (%): 0%
  Population Normal (%): 86% and 90%
  Population Pyknosed Nuclei (%): 1% and 0%
  Population Tubulin-Different-Phenotype (%): 28% and 17% and 14%
  Total Cell Count: 116 and 92 and 152
[11]
  Population Apoptotic (%): 63% and 65% and 75%
  Population Fragmented Nuclei (%): 27% and 40% and 39%
  Population Healthy Nuclei (%): 39% and 42%
  Population Hoechst High Intensity Objects (%): 15% and 13% and 9%
  Population Membrane Permeable-Phenotype (%): 15% and 23% and 22%
  Population Mitochondria Different-Phenotype (%): 10% and 23% and 14%
  Population Mitotic Cells (%): 36% and 35% and 24%
  Population Normal (%): 84% and 86% and 90%
  Population Pyknosed Nuclei (%): 33% and 16% and 21%
  Population Tubulin-Different-Phenotype (%): 46% and 52% and 68%
  Total Cell Count: 117 and 138 and 152
[12]
  Population Apoptotic (%): 50% and 100%
  Population Fragmented Nuclei (%): 21%
  Population Healthy Nuclei (%): 68% and 76% and 75%
  Population Hoechst High Intensity Objects (%): 8% and 14%
  Population Mitochondria Different-Phenotype (%): 7% and 5% and 11%
  Population Normal (%): 91% and 85%
  Population Tubulin-Different-Phenotype (%): 67% and 60% and 42%
  Total Cell Count: 108 and 85 and 70

## Cc1nc(-c2cn3c(n2)-c2ccc(-c4cnn(C(C)(C)C(N)=O)c4)cc2OCC3)n(C(C)C)n1 [TASELISIB]
[1]
  Population Apoptotic (%): 85%
  Population Fragmented Nuclei (%): 29%
  Population Healthy Nuclei (%): 53%
  Population Hoechst High Intensity Objects (%): 12%
  Population Membrane Permeable-Phenotype (%): 7%
  Population Mitochondria Different-Phenotype (%): 6%
  Population Mitotic Cells (%): 14%
  Population Normal (%): 87%
  Population Pyknosed Nuclei (%): 17%
  Population Tubulin-Different-Phenotype (%): 16%
  Total Cell Count: 221
[2]
  Population Apoptotic (%): 100%
  Population Fragmented Nuclei (%): 61%
  Population Healthy Nuclei (%): 33%
  Population Hoechst High Intensity Objects (%): 30%
  Population Membrane Permeable-Phenotype (%): 15%
  Population Mitochondria Different-Phenotype (%): 10%
  Population Mitotic Cells (%): 0%
  Population Normal (%): 69%
  Population Pyknosed Nuclei (%): 5%
  Population Tubulin-Different-Phenotype (%): 60%
  Total Cell Count: 86
[3]
  Population Apoptotic (%): 71%
  Population Fragmented Nuclei (%): 25%
  Population Healthy Nuclei (%): 65%
  Population Hoechst High Intensity Objects (%): 11%
  Population Membrane Permeable-Phenotype (%): 7%
  Population Mitochondria Different-Phenotype (%): 2%
  Population Mitotic Cells (%): 28%
  Population Normal (%): 88%
  Total Cell Count: 188
[4]
  Population Apoptotic (%): 33%
  Population Fragmented Nuclei (%): 47%
  Population Healthy Nuclei (%): 43%
  Population Hoechst High Intensity Objects (%): 30%
  Population Membrane Permeable-Phenotype (%): 13%
  Population Mitochondria Different-Phenotype (%): 13%
  Population Mitotic Cells (%): 66%
  Population Normal (%): 69%
  Population Pyknosed Nuclei (%): 8%
  Population Tubulin-Different-Phenotype (%): 0%
  Total Cell Count: 99
[5]
  Population Apoptotic (%): 78%
  Population Fragmented Nuclei (%): 32%
  Population Healthy Nuclei (%): 51%
  Population Hoechst High Intensity Objects (%): 14%
  Population Membrane Permeable-Phenotype (%): 5%
  Population Mitochondria Different-Phenotype (%): 7%
  Population Mitotic Cells (%): 21%
  Population Normal (%): 85%
  Population Pyknosed Nuclei (%): 16%
  Population Tubulin-Different-Phenotype (%): 18%
  Total Cell Count: 238
[6]
  Population Apoptotic (%): 60%
  Population Fragmented Nuclei (%): 62%
  Population Healthy Nuclei (%): 30%
  Population Hoechst High Intensity Objects (%): 27%
  Population Membrane Permeable-Phenotype (%): 14%
  Population Mitochondria Different-Phenotype (%): 0%
  Population Mitotic Cells (%): 40%
  Population Normal (%): 72%
  Population Pyknosed Nuclei (%): 7%
  Population Tubulin-Different-Phenotype (%): 47%
  Total Cell Count: 97
[7]
  Population Apoptotic (%): 73%
  Population Fragmented Nuclei (%): 23%
  Population Healthy Nuclei (%): 67%
  Population Hoechst High Intensity Objects (%): 13%
  Population Membrane Permeable-Phenotype (%): 6%
  Population Mitochondria Different-Phenotype (%): 2%
  Population Mitotic Cells (%): 26%
  Population Normal (%): 86%
  Population Tubulin-Different-Phenotype (%): 1%
  Total Cell Count: 188
[8]
  Population Apoptotic (%): 42%
  Population Fragmented Nuclei (%): 38%
  Population Healthy Nuclei (%): 51%
  Population Hoechst High Intensity Objects (%): 22%
  Population Membrane Permeable-Phenotype (%): 10%
  Population Mitochondria Different-Phenotype (%): 15%
  Population Mitotic Cells (%): 57%
  Population Normal (%): 77%
  Population Pyknosed Nuclei (%): 9%
  Population Tubulin-Different-Phenotype (%): 5%
  Total Cell Count: 99
